Most compounds without a hit are left out; they make up all but 2.8% or so of the library.
NPY-Y1 PAM-ag: potentiates or activates human NPY-Y1 receptor | P25929 | NPY-Y1 expressing cells, potentiator/agonist activation | activation, % at 3.6 µM | 0.37% of 220,000 active | AID 1304; in the data active = activation above about 33%, passing the limit was not always enough;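 note: cells stimulated with NPY at EC10 then isoproterenol at EC100; 0% = low agonist plus stimulus and 100% = saturating agonist plus stimulus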
Target sequence (P25929 whole entry, looked up): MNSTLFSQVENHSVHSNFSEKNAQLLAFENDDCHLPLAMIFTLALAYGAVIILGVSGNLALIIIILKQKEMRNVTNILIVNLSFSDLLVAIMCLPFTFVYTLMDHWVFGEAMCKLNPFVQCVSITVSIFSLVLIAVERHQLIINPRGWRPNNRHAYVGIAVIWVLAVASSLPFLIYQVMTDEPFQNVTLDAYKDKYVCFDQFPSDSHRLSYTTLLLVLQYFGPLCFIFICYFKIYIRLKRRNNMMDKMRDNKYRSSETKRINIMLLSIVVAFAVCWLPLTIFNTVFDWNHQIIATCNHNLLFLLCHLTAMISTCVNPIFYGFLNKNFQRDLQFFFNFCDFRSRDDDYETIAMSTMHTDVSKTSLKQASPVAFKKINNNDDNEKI
NPY2 pot ag: human NPY-Y2 potentiation or agonism, primary screen; P49146; cells expressing NPY-Y2, potentiator/agonist read-out; activation, % at 3.6 µM; 0.45% of 220,000 active; AID 1359; in the data active = activation above about 27%;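 note: cells stimulated with NPY near EC25 plus isoproterenol at EC100; 0% = vehicle plus submaximal agonist and 100% = vehicle plus saturating agonist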
EP2 mod: modulates human prostaglandin E2 receptor EP2 signaling; EP2-expressing cells, cAMP HTRF FRET, PGE2 co-stimulation; induction, % at 25 µM; 0.83% of 260,000 active; AID 940;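 active = compounds whose cAMP rise, as percent of the full-agonist control response, exceeds 60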;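 note: rat C6 glioma line stably carrying human EP2 under a CMV promoter; the protocol text gives 20 µM as final concentration; 100% = response of wells given 1 µM PGE2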
Target sequence (P43116 whole entry, looked up): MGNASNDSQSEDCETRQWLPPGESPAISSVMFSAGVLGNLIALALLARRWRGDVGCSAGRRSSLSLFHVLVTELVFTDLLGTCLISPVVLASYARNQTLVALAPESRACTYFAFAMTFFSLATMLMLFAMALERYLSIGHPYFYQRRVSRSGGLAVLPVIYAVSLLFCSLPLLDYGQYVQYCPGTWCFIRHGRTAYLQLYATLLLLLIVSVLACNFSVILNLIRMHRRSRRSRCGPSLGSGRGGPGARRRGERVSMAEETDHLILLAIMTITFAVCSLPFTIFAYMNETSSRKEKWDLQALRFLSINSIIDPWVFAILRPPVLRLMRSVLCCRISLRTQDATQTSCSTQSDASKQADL
EP2 antag: inhibitors of human EP2 prostaglandin E2 receptor; P43116; C6 glioma cells expressing human EP2, cAMP TR-FRET; cells stimulated with saturating PGE2; 0.52% of 260,000 active; AID 1422; inhibition, % at 25 µM;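 active = percent inhibition above 40 after rounding to a whole number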;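 note: rat C6 glioma host cells with rolipram phosphodiesterase inhibitor present; the protocol text gives 20 µM as final concentration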
NPY Y2 blocker: antagonists of human neuropeptide Y receptor Y2 | P49146 | NPY-Y2 expressing cells, antagonist mode | inhibition, % at 2.7 µM | 0.99% of 140,000 active; in the data active = inhibition above about 17%;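 note: 0% = vehicle with agonist challenge and 100% = reference antagonist with challenge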
NPY-Y1 antag: NPY-Y1 (human) receptor antagonism; P25929; HEK293-CNG Y1 cells, membrane potential fluorescence; NPY at EC95, then isoproterenol; inhibition, % at 3.6 µM; 1% of 200,000 active; AID 1040;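 active = inhibition above the campaign mean inhibition of all tested compounds plus 3 SD, cut at about 20% in these data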;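 note: 0% = DMSO wells given NPY plus isoproterenol and 100% = isoproterenol alone without NPY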
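Test system – HEK293 Y1/CNG channel cell line · Also added – NPY agonist 25 nM, then isoproterenol 1 µM plus Ro 20-1724 25 µM · Compound dosing – one concentration, 3.6 µM, in 0.4% DMSO · Schedule – compound incubation 1 h at room temperature, readout 45 min post-stimulation · Technique – fluorescence, membrane potential probe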
NPY-Y1 confirm: confirmation of human NPY-Y1 receptor potentiators or agonists | shares compounds with NPY-Y1 PAM-ag | cell-based NPY-Y1 potentiator/agonist assay | activation, % at 3.6 µM | 20% of 280 active | AID 1546; in the data active = activation above about 45%;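 note: cells challenged with NPY at its EC10 plus isoproterenol stimulus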
NPY-Y2 counter: potentiates or activates NPY-Y2, counter-screen for NPY-Y1 hits. shares compounds with NPY-Y1 PAM-ag. HEK293-CNG cells, membrane-potential fluorescence (FLIPR), 1536-well. activation, % at 3.6 µM. 20% of 280 active. AID 1649; in the data active = activation above about 33%
NPY-Y1 ag: human NPY-Y1 agonism as potentiator counter-screen | shares compounds with NPY-Y1 PAM-ag | HEK293 Y1-CNGC, membrane potential fluorescence, agonist mode | activation, % at 3.6 µM | 50% of 280 active;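 active = percent activation above the mean of DMSO-only control wells plus 3 SD of those wells, cut at about 18% in these data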;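 note: cells challenged with isoproterenol plus Ro 20-1724 with no NPY in test wells; Y1 agonism lowers isoproterenol-driven cAMP and reduces probe fluorescence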
NPY-Y2 ag: activates human NPY-Y2, counter-screen for NPY-Y1 hits; activation, % at 3.6 µM; HEK293 Y2-CNGC, membrane potential fluorescence, agonist mode; shares compounds with NPY-Y1 PAM-ag; AID 1698; 67% of 280 active;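 active = activation above the solvent-only control wells' mean plus 3 SD, cut at about 11% in these data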;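 note: 0% = DMSO with isoproterenol and 100% = 40 nM NPY maximal response; agonism lowers cAMP so well fluorescence drops in active wells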
CNGC counter: counter-screen for NPY-Y1 potentiators or agonists: CNG channel inhibitors | shares compounds with NPY-Y1 PAM-ag | HEK293-CNG parental, isoproterenol cAMP, membrane potential fluorescence | inhibition, % at 3.6 µM | 42% of 280 active | AID 1704;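 active = inhibition above the mean of stimulated solvent-only control wells plus 3 SD, cut at about 22% in these data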;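 note: 0% = isoproterenol-stimulated DMSO wells and 100% = unstimulated DMSO wells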
Numbers without * were called inactive.

`COC(=O)C1=C(C)NC(=S)N(C(C)=O)C1c1ccc(OC)cc1` (stereo not drawn) gave EP2 mod 9 and EP2 antag 9.
`CC1CCN(C2=C(NS(=O)(=O)c3ccc(Cl)cc3)C(=O)c3ccccc3C2=O)CC1` gave NPY-Y1 PAM-ag 44*, NPY2 pot ag 19, EP2 mod 27, EP2 antag 1, NPY Y2 blocker -11, NPY-Y1 antag -17, NPY-Y1 confirm 99*, NPY-Y2 counter 80*, NPY-Y1 ag 65*, NPY-Y2 ag 57* and CNGC counter 77*.
For CC1c2[nH]c3ccccc3c2CCN1C(=O)Nc1ccccc1 (stereo not drawn) the results were NPY-Y1 PAM-ag 47*, NPY2 pot ag 9, EP2 mod -51, EP2 antag 18, NPY Y2 blocker -1, NPY-Y1 antag -8, NPY-Y1 confirm 5, NPY-Y2 counter 5, NPY-Y1 ag 6, NPY-Y2 ag 0 and CNGC counter 6.
Screening COc1ccc(CNC(=O)c2c(O)c3cccc4c3n(c2=O)CCC4)cc1OC returned NPY-Y1 PAM-ag 35*, NPY2 pot ag -16, EP2 mod 35, EP2 antag 12, NPY Y2 blocker 2, NPY-Y1 antag 1, NPY-Y1 confirm -8, NPY-Y2 counter 0, NPY-Y1 ag -3, NPY-Y2 ag 3 and CNGC counter -1.
Screening Fc1cc(NC(=S)NCc2ccc(CNC(=S)Nc3ccc(Cl)c(F)c3)cc2)ccc1Cl returned NPY-Y1 PAM-ag 52*, NPY2 pot ag 44, EP2 mod -22, EP2 antag 10, NPY-Y1 confirm 71*, NPY-Y2 counter 51*, NPY-Y1 ag 55*, NPY-Y2 ag 57* and CNGC counter 55*.
For COc1ccc(CCNC(=O)C2CC(c3ccc(Cl)cc3)=NO2)cc1OC (stereo not drawn) the results were EP2 mod -37 and EP2 antag 8.
O=C(O)/C=C/c1ccc(S(=O)(=O)NCc2ccco2)cc1 was read as NPY-Y1 PAM-ag 64*, NPY2 pot ag -10, EP2 mod 2, EP2 antag 5, NPY-Y1 antag 2, NPY-Y1 confirm 4, NPY-Y2 counter -3, NPY-Y1 ag -10, NPY-Y2 ag -8 and CNGC counter -2.
Screening COc1nccnc1NS(=O)(=O)c1ccc(NS(=O)(=O)c2ccc(NC(C)=O)cc2)cc1 returned NPY-Y1 PAM-ag 81*, NPY2 pot ag -3, EP2 mod 16, EP2 antag 7, NPY Y2 blocker 3, NPY-Y1 antag -1, NPY-Y1 confirm 5, NPY-Y2 counter -1, NPY-Y1 ag 3, NPY-Y2 ag 8 and CNGC counter 13.
For O=C(COc1ccc(Cl)cc1)Nc1ccc(Cc2ccncc2)cc1 the results were NPY-Y1 PAM-ag 62*, NPY2 pot ag 25, EP2 mod -77, EP2 antag 16, NPY Y2 blocker 1, NPY-Y1 antag -5, NPY-Y1 confirm -48, NPY-Y2 counter -8, NPY-Y1 ag -35, NPY-Y2 ag -8 and CNGC counter -12.
Screening Cc1cccc(C)c1NC(=O)CSc1nccc(=O)[nH]1 returned EP2 mod -3 and EP2 antag 3.
`CCN=C1S/C(=C\c2cn(CC)c3ccccc23)C(=O)N1CC` gave NPY-Y1 PAM-ag 29, NPY2 pot ag -7, EP2 mod 33, EP2 antag 4, NPY Y2 blocker 7 and NPY-Y1 antag 7.
Screening Cc1ccc(C(=O)NC(=S)Nc2ccccc2N2CCCC2)cc1[N+](=O)[O-] returned NPY-Y1 PAM-ag 5, NPY2 pot ag 12, EP2 mod 21, EP2 antag 2, NPY Y2 blocker 1 and NPY-Y1 antag 5.
Screening COc1cc(/C=N/NC(=O)C(Cc2c[nH]c3ccccc23)NC(=O)OCC(C)C)cc([N+](=O)[O-])c1OCc1ccccc1 (stereo not drawn) returned NPY-Y1 PAM-ag 39*, NPY2 pot ag 25, EP2 mod 42, EP2 antag 13, NPY-Y1 antag -4, NPY-Y1 confirm 34, NPY-Y2 counter 30, NPY-Y1 ag 24*, NPY-Y2 ag 38* and CNGC counter 25*.
COCCn1c(NN)nc2c1c(=O)[nH]c(=O)n2C was read as EP2 mod -12 and EP2 antag 7.
Screening Cc1oc2cc(O)ccc2c(=O)c1Oc1ccccc1 returned NPY-Y1 PAM-ag -14, NPY2 pot ag -11, EP2 mod -2, EP2 antag 13, NPY Y2 blocker 4 and NPY-Y1 antag -1.
`COc1ccccc1-c1ccc(SCC(=O)NCCc2ccccc2)nn1` gave NPY-Y1 PAM-ag -12, NPY2 pot ag -1, EP2 mod 2, EP2 antag 7 and NPY-Y1 antag 1.
Screening Cc1cc(C)nc(NS(=O)(=O)c2ccc(NC(=S)NC(=O)c3ccc(F)cc3)cc2)n1 returned EP2 mod -130 and EP2 antag 28.
For Cc1cc(NC(=O)c2c(F)cccc2Cl)n(-c2nc3ccccc3[nH]2)n1 the results were NPY-Y1 PAM-ag -13, NPY2 pot ag 6, EP2 mod 37, EP2 antag 9, NPY Y2 blocker 2 and NPY-Y1 antag -2.
C=C1CCC(OC(C)=O)/C(C)=C/C[C@@H]2[C@@H]1CC2(C)C (stereo partly drawn) was read as EP2 mod 18 and EP2 antag 13.
Cc1cc(NC(=O)c2cc(-c3ccc(C)s3)nc3ccccc23)no1 was read as NPY-Y1 PAM-ag -18, NPY2 pot ag -28, EP2 mod 6, EP2 antag 10, NPY Y2 blocker 6 and NPY-Y1 antag 4.
Screening CCn1c(SC(C)C(=O)Nc2c(C)cccc2C)nnc1-c1cccnc1 (stereo not drawn) returned EP2 mod -1 and EP2 antag 3.
Cc1oc2ccc(O)c(CN(C)C)c2c1C(=O)c1ccccc1 was read as NPY-Y1 PAM-ag 47*, NPY2 pot ag 14, EP2 mod -53, EP2 antag 11, NPY-Y1 antag 2, NPY-Y1 confirm 14, NPY-Y2 counter 21, NPY-Y1 ag 16, NPY-Y2 ag 11* and CNGC counter -10.

Source: PubChem
